Fewer inactive variants are shown than the library holds.
B1: tRNA (parent)
chain: GUUCCGUUGGCGUAAUGGUAACGCGUCUCCCUCCUAAGGAGAAGACUGCGGGUUCGAGUCCCGUACGGAACG

Variants of: B1
Test: yeast fitness relative to wild type (ratio to wild type); higher = fitter; tRNA-Arg(CCU), competitive growth, 37 C, YPD
In short: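 Variants of the tRNA-Arg(CCU) gene were chemically synthesised with a 3% per-site mutation rate across 69 sites and placed at the native genomic locus in Saccharomyces cerevisiae. Six parallel replicates of the pooled strains were competed in YPD at 37°C for 24 hours, and gene amplicons from the start and end populations were read by 100-nucleotide paired-end sequencing. Darwinian fitness relative to wild type was derived from changes in genotype frequencies. Genotypes required ≥ 100 starting reads, and estimates < 0.5 were set to 0.5.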
Work on U7G C30U G38A G50A yielded a yeast fitness of 0.589. U7G C30U U47A showed a yeast fitness of at most 0.5. With U7G C31U A69U the yeast fitness was 0.628. U7G C31U C33G A42U gave a yeast fitness of 0.563. Variant U7G C34A has a yeast fitness of 0.757. U7G C55G showed a yeast fitness of 0.655. Work on U7G C62U yielded a yeast fitness of 0.893. Work on U7G G10C G44C A69U yielded a yeast fitness of 0.617. Variant U7G G12C G23C C29G A57U C60A G68C has a yeast fitness of at most 0.5. Variant U7G G23A C29U A36U has a yeast fitness of at most 0.5. For U7G G25C, the yeast fitness was 0.958. With U7G G25C G56A the yeast fitness was 0.697. Variant U7G G38A A40G C66A has a yeast fitness of at most 0.5. In the case of U7G G39A C55U G68C, the yeast fitness is reported as 0.594. Variant U7G G39A C66U A69U has a yeast fitness of at most 0.5. Work on U7G G39C A57G yielded a yeast fitness of at most 0.5. Variant U7G G41A has a yeast fitness of 0.776. U7G G41C A69C showed a yeast fitness of at most 0.5. In the case of U7G G41C G58C, the yeast fitness is reported as at most 0.5. U7G G56A C62A gave a yeast fitness of 0.572. Variant U7G U8C A70U has a yeast fitness of 0.588. U7G U13A gave a yeast fitness of 0.898. U7G U13C C31U showed a yeast fitness of 0.903. Variant U7G U19A C22G C24G A40G C55G G68C has a yeast fitness of at most 0.5. In the case of U7G U19C, the yeast fitness is reported as 0.767. With U7G U26C C49G the yeast fitness was at most 0.5. In the case of U7G U28C, the yeast fitness is reported as 0.808. U7G U28C G41C G58C gave a yeast fitness of at most 0.5. U7G U32A U35C C61G gave a yeast fitness of at most 0.5. Variant U7G U35A A43C has a yeast fitness of 0.532. With U7G U35A C49G C60A the yeast fitness was at most 0.5. Variant U7G U59G has a yeast fitness of 0.705. With U8A A14C the yeast fitness was 0.692. With U8A A14C C31A the yeast fitness was 0.571. Variant U8A A14C C31A G41C C49A has a yeast fitness of 0.562. For U8A A14G, the yeast fitness was 0.632. U8A A14G C31U G58A C61G C66U gave a yeast fitness of at most 0.5. With U8A A14G C46U G50C C55U A57U C62G A70U the yeast fitness was at most 0.5. U8A A14G C49G gave a yeast fitness of 0.538. U8A A15U C29G G41A C49G A57G showed a yeast fitness of at most 0.5. For U8A A20C U35A G38C, the yeast fitness was at most 0.5. Work on U8A A20C U35A G38C A69U yielded a yeast fitness of 0.597. For U8A A20U A21U G25A A43U, the yeast fitness was 0.584. U8A A20U A70C showed a yeast fitness of 0.56. For U8A A21G C27U G52C, the yeast fitness was at most 0.5. With U8A A36U C55G G58A U59C A69C the yeast fitness was at most 0.5. U8A A36U C55G U59C gave a yeast fitness of 0.579. In the case of U8A A40G C61G, the yeast fitness is reported as at most 0.5. For U8A A40U A70C, the yeast fitness was 0.547. U8A A43G showed a yeast fitness of 0.742. For U8A A43U C55U, the yeast fitness was 0.537. U8A C11A A36G C61G gave a yeast fitness of at most 0.5. Variant U8A C11A C24U G67C has a yeast fitness of at most 0.5. In the case of U8A C11A C31G, the yeast fitness is reported as at most 0.5. In the case of U8A C11A G56C, the yeast fitness is reported as at most 0.5. In the case of U8A C11G C34G C60G A65U, the yeast fitness is reported as at most 0.5. U8A C11U showed a yeast fitness of 0.633. For U8A C11U G25A C33A A40U, the yeast fitness was at most 0.5. With U8A C22G the yeast fitness was 0.7. Work on U8A C22G C46G C66U yielded a yeast fitness of 0.567. With U8A C22U A43G C66A the yeast fitness was at most 0.5. U8A C22U G38C C49G showed a yeast fitness of 0.602. In the case of U8A C24A A70U, the yeast fitness is reported as at most 0.5. U8A C24A C30U C31U G48C C66U showed a yeast fitness of at most 0.5. For U8A C24A U28C C61U U64A A69G, the yeast fitness was at most 0.5. With U8A C24G A40G C49U G56C the yeast fitness was at most 0.5. For U8A C24G G48C C49U U64A, the yeast fitness was at most 0.5. Variant U8A C24U C31G has a yeast fitness of at most 0.5. For U8A C27A A37U G67U, the yeast fitness was 0.612. U8A C27A G68C showed a yeast fitness of at most 0.5. For U8A C29A, the yeast fitness was at most 0.5. Work on U8A C29A A43G A57U yielded a yeast fitness of at most 0.5. U8A C29U C34U G58C gave a yeast fitness of at most 0.5. U8A C30G gave a yeast fitness of at most 0.5. In the case of U8A C30G G56C A57G G68A A69C, the yeast fitness is reported as at most 0.5. U8A C30U showed a yeast fitness of 0.665. Variant U8A C30U G63A has a yeast fitness of at most 0.5. With U8A C31G the yeast fitness was 0.679. U8A C31G A42G G52C showed a yeast fitness of at most 0.5. In the case of U8A C31G A57C C61U, the yeast fitness is reported as 0.506. For U8A C31G C34U C55U G58A C61U, the yeast fitness was at most 0.5. Variant U8A C31U A69C has a yeast fitness of 0.557. U8A C34G A65U C66A showed a yeast fitness of at most 0.5. Work on U8A C34U yielded a yeast fitness of 0.508. U8A C34U C55G showed a yeast fitness of at most 0.5. In the case of U8A C34U G67A A69G, the yeast fitness is reported as 0.568. U8A C49G A57C gave a yeast fitness of at most 0.5. With U8A C49U A69U the yeast fitness was 0.537. Variant U8A C55U G68A has a yeast fitness of 0.578. Work on U8A C61A yielded a yeast fitness of 0.753. U8A C66A showed a yeast fitness of 0.568. Variant U8A G9A A36C C61G G67C has a yeast fitness of 0.797. With U8A G9C G38A A40C U59C the yeast fitness was 0.638. For U8A G9C U54A, the yeast fitness was at most 0.5. Variant U8A G10A A69U has a yeast fitness of 0.542. With U8A G10A G39A the yeast fitness was 0.626. Variant U8A G10A G58C A69U has a yeast fitness of at most 0.5. With U8A G10C C11U C24U A42C U47C G68C the yeast fitness was at most 0.5. With U8A G10C C29A A40U C55G the yeast fitness was 0.533. In the case of U8A G10U C22U A37G, the yeast fitness is reported as 0.511. U8A G12A A14C C31A G41C C49A G56A showed a yeast fitness of 0.563. Work on U8A G12A A14C C60U G67C yielded a yeast fitness of at most 0.5. With U8A G12A A21G the yeast fitness was at most 0.5. Work on U8A G12A C33U A65U yielded a yeast fitness of 0.562. U8A G12A C62U showed a yeast fitness of at most 0.5. With U8A G12C U47C the yeast fitness was at most 0.5. In the case of U8A G17A C62G, the yeast fitness is reported as at most 0.5. For U8A G18A C30A U32A U35A G67A, the yeast fitness was at most 0.5. In the case of U8A G18A C30A U32A U35G C66U A69U, the yeast fitness is reported as at most 0.5. U8A G18A G25A C33U G51A G56A showed a yeast fitness of 0.614. With U8A G18A U32A G58A the yeast fitness was at most 0.5. Work on U8A G18C C24A U32C A70U yielded a yeast fitness of at most 0.5. In the case of U8A G18C C24A U32C G52C G56A, the yeast fitness is reported as at most 0.5. With U8A G18C G48C A65G the yeast fitness was at most 0.5. With U8A G23A C30G U59A A70C the yeast fitness was at most 0.5. U8A G25A C29G A37C gave a yeast fitness of 0.646. Work on U8A G38C G48A yielded a yeast fitness of at most 0.5. Variant U8A G39C A57G A65G has a yeast fitness of at most 0.5. Work on U8A G44A G67C yielded a yeast fitness of at most 0.5. In the case of U8A G48C, the yeast fitness is reported as 0.761. Work on U8A G68C yielded a yeast fitness of 0.661. With U8A U13A the yeast fitness was 0.606. With U8A U13A A20C A21U A42U the yeast fitness was at most 0.5. Variant U8A U13A G48C has a yeast fitness of 0.516. Work on U8A U16A C29G A40G A42G C46G A65U yielded a yeast fitness of at most 0.5. Variant U8A U16G C30U C33G A37C A43G has a yeast fitness of at most 0.5. U8A U19A G50C showed a yeast fitness of at most 0.5. U8A U19C C31A U35G A43G U47C G52C G67A showed a yeast fitness of 0.575. U8A U19C G48C U59A C61U C66U showed a yeast fitness of at most 0.5. With U8A U26C G38A the yeast fitness was at most 0.5. U8A U26C G52C gave a yeast fitness of at most 0.5. Variant U8A U28A C31G G44A G51C A65G has a yeast fitness of at most 0.5. In the case of U8A U32G A37G, the yeast fitness is reported as at most 0.5. For U8A U35C A42C G67A, the yeast fitness was 0.568. In the case of U8A U53A, the yeast fitness is reported as at most 0.5. With U8A U54A C55U G68A A69U the yeast fitness was 0.507. U8C A14C C24G G68A gave a yeast fitness of at most 0.5. Variant U8C A14C C55U C61G C62G has a yeast fitness of at most 0.5. U8C A14C G18A C31U gave a yeast fitness of at most 0.5. U8C A14G G56C gave a yeast fitness of at most 0.5. Work on U8C A14U yielded a yeast fitness of 0.805. Work on U8C A15G yielded a yeast fitness of 0.969. In the case of U8C A15G U16A C46U U54C, the yeast fitness is reported as 0.601. With U8C A15U G25A C34G G58C the yeast fitness was at most 0.5. In the case of U8C A21G U28C, the yeast fitness is reported as 0.637. U8C A21U gave a yeast fitness of 0.802. U8C A21U C30G G58C showed a yeast fitness of at most 0.5. In the case of U8C A21U C34A A40C G67A, the yeast fitness is reported as at most 0.5. U8C A21U U32A C55G showed a yeast fitness of 0.517. U8C A36G G39C C49U U54G showed a yeast fitness of at most 0.5. Work on U8C A36U yielded a yeast fitness of 0.647. In the case of U8C A36U G50C, the yeast fitness is reported as at most 0.5. Variant U8C A37G has a yeast fitness of 0.657. Variant U8C A37G G50A A69U has a yeast fitness of at most 0.5. In the case of U8C A40G A43C, the yeast fitness is reported as 0.732. For U8C A40U A69U, the yeast fitness was 0.75. U8C A42C showed a yeast fitness of 0.857. U8C A43C C66G showed a yeast fitness of at most 0.5. For U8C A45C, the yeast fitness was 0.802. For U8C A70G, the yeast fitness was 0.971. Variant U8C C11A U54C has a yeast fitness of at most 0.5. For U8C C11U C22G C55G G63C, the yeast fitness was at most 0.5. U8C C11U C24G A45C gave a yeast fitness of 0.629. For U8C C11U C29A, the yeast fitness was at most 0.5. With U8C C11U G18A A20U C22G C31G the yeast fitness was at most 0.5. In the case of U8C C22A A36C C55G A65G C66G, the yeast fitness is reported as at most 0.5. In the case of U8C C22A A42U U54C C66G, the yeast fitness is reported as at most 0.5.
